Experimental data as given in the M2OR odorant receptor database.

Experiments:
Details in all cases: stereoisomer not certain
OR10A3 (Homo sapiens) = biological target: T1, OR10A3 (Homo sapiens) (UniProt P58181)
T1 sequence (whole entry): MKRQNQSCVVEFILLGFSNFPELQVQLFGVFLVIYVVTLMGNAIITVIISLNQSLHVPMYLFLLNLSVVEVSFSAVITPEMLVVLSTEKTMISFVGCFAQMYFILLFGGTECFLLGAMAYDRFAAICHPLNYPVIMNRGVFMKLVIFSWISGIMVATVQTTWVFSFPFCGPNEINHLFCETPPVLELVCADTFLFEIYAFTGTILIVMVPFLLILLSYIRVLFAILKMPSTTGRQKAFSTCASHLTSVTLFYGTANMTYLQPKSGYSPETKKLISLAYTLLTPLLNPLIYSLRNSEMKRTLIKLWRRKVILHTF
Summary of the method: (§1)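 Transient luciferase assays in mammalian cell lines were common, though methods varied by source. The values come from published papers and their supplementary material, with extra details from the original authors when needed. Responsive refers to a measured signal the original authors judged statistically different from baseline, and non-responsive (inactive) to the remainder.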

OR10A4 (Homo sapiens) = biological target: T2, OR10A4 (Homo sapiens) (UniProt Q9H209)
T2 sequence (whole entry): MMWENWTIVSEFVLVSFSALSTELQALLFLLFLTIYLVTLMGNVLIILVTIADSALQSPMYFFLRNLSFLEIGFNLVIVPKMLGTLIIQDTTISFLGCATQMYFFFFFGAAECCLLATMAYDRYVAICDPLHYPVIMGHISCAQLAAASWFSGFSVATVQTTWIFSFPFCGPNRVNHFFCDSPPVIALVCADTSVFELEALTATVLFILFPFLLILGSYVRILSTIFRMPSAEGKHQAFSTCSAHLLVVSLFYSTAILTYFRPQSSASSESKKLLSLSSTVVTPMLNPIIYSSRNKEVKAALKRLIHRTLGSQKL
Summary of the method: as §1

OR10A5 (Homo sapiens) = biological target: T3, OR10A5 (Homo sapiens) (UniProt Q9H207)
T3 sequence (whole entry): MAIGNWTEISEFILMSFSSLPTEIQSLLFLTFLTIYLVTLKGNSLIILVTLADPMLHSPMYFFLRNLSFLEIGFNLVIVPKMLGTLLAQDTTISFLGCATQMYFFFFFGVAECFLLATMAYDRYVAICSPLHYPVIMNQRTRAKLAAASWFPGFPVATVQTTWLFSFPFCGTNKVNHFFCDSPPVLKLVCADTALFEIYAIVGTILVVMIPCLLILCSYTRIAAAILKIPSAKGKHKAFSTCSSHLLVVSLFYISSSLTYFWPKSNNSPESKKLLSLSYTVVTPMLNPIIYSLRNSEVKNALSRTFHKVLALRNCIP
Summary of the method: as §1

OR10A6 (Homo sapiens) = biological target: T4, OR10A6 (Homo sapiens) (UniProt Q8NH74)
T4 sequence (whole entry): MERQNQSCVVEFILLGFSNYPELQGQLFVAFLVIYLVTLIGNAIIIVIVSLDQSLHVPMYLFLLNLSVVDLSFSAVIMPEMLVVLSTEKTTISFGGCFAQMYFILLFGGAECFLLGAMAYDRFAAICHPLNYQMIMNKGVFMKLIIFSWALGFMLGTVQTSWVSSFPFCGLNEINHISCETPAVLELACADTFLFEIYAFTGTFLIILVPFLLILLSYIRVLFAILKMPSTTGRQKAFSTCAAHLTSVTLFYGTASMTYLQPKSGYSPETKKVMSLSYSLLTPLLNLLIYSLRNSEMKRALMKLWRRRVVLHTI
Summary of the method: as §1

OR10A7 (Homo sapiens) = biological target: T5, OR10A7 (Homo sapiens) (UniProt Q8NGE5)
T5 sequence (whole entry): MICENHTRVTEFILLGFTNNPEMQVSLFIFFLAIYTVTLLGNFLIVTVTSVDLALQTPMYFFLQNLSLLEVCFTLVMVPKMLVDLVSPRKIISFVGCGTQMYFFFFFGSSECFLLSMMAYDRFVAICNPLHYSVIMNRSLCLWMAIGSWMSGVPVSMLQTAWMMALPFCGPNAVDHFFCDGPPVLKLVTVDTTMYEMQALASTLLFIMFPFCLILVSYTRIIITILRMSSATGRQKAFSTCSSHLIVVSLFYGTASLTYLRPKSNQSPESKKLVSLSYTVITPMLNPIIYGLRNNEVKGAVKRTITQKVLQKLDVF
Summary of the method: as §1

OR10AD1 (Homo sapiens) = biological target: T6, OR10AD1 (Homo sapiens) (UniProt Q8NGE0)
T6 sequence (whole entry): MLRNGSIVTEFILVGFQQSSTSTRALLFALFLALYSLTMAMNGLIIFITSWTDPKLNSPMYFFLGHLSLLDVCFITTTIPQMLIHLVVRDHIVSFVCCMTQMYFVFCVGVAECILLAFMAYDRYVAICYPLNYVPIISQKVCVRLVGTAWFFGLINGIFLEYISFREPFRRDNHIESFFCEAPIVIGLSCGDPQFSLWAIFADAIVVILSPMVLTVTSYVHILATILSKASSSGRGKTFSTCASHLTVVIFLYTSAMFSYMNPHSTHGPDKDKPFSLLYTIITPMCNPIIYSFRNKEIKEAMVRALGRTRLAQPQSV
Summary of the method: as §1

OR10AG1 (Homo sapiens) = biological target: T7, OR10AG1 (Homo sapiens) (UniProt Q8NH19)
T7 sequence (whole entry): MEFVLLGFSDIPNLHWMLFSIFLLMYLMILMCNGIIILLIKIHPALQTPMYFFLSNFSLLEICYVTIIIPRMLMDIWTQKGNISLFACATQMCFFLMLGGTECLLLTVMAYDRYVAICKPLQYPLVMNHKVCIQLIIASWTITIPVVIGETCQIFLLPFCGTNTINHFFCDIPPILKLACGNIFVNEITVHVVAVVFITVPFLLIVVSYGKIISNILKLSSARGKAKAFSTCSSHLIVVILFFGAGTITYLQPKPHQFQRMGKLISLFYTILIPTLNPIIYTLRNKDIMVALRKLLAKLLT
Summary of the method: as §1

OR10C1 (Homo sapiens) = biological target: T8, OR10C1 (Homo sapiens) (UniProt Q96KK4)
T8 sequence (whole entry): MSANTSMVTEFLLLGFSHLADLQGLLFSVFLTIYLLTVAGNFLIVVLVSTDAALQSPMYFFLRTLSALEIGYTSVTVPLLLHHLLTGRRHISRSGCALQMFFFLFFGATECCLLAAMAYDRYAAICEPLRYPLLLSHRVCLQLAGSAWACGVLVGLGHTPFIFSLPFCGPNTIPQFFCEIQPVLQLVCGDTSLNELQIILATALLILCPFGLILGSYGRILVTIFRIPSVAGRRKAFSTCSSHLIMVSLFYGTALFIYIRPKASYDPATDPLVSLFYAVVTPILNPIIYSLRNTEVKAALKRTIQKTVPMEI
Summary of the method: as §1

OR10D3 (Homo sapiens) = biological target: T9, OR10D3 (Homo sapiens) (UniProt Q8NH80)
T9 sequence (whole entry): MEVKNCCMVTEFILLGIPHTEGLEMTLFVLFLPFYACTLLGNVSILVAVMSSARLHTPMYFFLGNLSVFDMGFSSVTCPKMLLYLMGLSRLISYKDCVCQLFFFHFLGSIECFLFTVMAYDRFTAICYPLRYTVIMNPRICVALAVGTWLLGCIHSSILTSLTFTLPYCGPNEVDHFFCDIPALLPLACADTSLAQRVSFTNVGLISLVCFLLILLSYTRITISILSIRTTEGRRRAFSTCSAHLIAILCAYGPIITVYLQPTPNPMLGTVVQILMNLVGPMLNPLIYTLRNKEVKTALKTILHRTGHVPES
Summary of the method: as §1

Measured: odorant receptor agonist call;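 further: active if original authors judged signal statistically different from baseline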

CCC1OC(=O)C(O)=C1C (centres undefined)
inactive: all assays above
